Consider 20 molecules from ChEMBL document CHEMBL1157305, “Serotonergic activity-guided phytochemical investigation of the roots of Angelica sinensis” (J Nat Prod, 2006).

Test [1] has as its target T1, 5-hydroxytryptamine receptor 7 (Homo sapiens, UniProt P34969). Kind of test: Displacement of [3H]LSD from human recombinant 5HT7 receptor expressed in CHO cells at 100 uM by liquid scintillation counting relative to control. Format: cell-based. Summed up: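 Membranes from confluent human 5-HT7-transfected CHO cells were lysed in hypotonic buffer at 4 °C and homogenized in TEM buffer. Protein was measured by Lowry. Binding used [3H]LSD (5 nM) in 75 mM Tris-HCl, 1.25 mM MgCl2, 1 mM EDTA, pH 7.4, for 1 h at 37 °C. Samples were filtered on PEI-presoaked filters and counted by liquid scintillation. Nonspecific binding was defined with 250 nM 5-HT.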
(In general: In a radioligand displacement assay an active substance lowers the binding of a labelled ligand.)

Test [2] has as its target T1, 5-hydroxytryptamine receptor 7. The test is described as follows: Displacement of [3H]LSD from human recombinant 5HT7 receptor expressed in CHO cells by liquid scintillation counting. Format: cell-based. Summed up: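 Membranes from confluent CHO cells stably carrying human 5-HT7, grown in Ham's F-12 with 10% FBS. Cells lysed in hypotonic Tris/MgCl2/EDTA buffer at 4 °C, and membranes washed in TEM buffer. Incubated with 5 nM [3H]LSD for 1 h at 37 °C in 75 mM Tris-HCl, 1.25 mM MgCl2, 1 mM EDTA, pH 7.4. Filtered, then counted by scintillation. Nonspecific binding defined with 250 nM 5-HT. IC50 is the concentration giving 50% inhibition of binding.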

T1 sequence (P34969 whole entry): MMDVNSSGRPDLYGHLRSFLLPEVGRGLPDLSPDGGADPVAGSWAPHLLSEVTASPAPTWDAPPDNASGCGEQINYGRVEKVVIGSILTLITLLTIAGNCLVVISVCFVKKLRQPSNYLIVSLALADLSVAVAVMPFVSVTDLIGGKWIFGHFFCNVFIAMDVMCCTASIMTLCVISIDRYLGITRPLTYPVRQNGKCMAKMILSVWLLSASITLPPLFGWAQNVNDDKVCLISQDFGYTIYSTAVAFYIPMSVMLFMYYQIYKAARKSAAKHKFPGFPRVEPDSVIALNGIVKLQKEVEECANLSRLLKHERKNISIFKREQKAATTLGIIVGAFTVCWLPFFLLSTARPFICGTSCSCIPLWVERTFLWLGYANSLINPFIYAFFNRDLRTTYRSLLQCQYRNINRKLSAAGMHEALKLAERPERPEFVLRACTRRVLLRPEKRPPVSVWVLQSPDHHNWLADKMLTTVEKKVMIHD

For `C=C[C@@H](O)C#CC#C[C@@H](O)/C=C\CCCCCCCCOC(C)=O`, in test [1], the inhibition stood at 49%. In addition, in test [2], the IC50 was found to be 118 µM.

Take `CCC/C=C1\OC(=O)C2=C1CCC=C2`: the inhibition in test [1] came to 33%.

For the molecule `CC[C@H](/C=C/[C@@H](C)[C@H]1CC[C@H]2[C@@H]3CC=C4C[C@@H](O)CC[C@]4(C)[C@H]3CC[C@]12C)C(C)C`, the inhibition in test [1] was 0%.

With `CC(C)=CCOc1c2occc2cc2ccc(=O)oc12`, the inhibition in test [1] was 57%.

`COc1cc(/C=C/C(=O)O)ccc1O`: the inhibition in test [1] came out at 41%.

`CCC/C=C1\OC(=O)C23C=CCCCC12C1(OC(=O)c2ccccc21)C3CCC` (stereo not given): the inhibition in test [1] is 24%.

With `CCC/C=C1\OC(=O)C2=CC3CCC21[C@]1(OC(=O)c2ccccc21)[C@@H]3CCC` (stereo not given in full), the inhibition in test [1] was found to be 19%.

`CCCCCCC/C=C\[C@H](O)C#CC#C[C@@H](O)CC`: the inhibition in test [1] came out at 5%.

Regarding `CCC/C=C1\OC(=O)c2ccccc21` [Z-butylidenephthalide], the inhibition in test [1] amounted to 46%. Also, the IC50 in test [2] is 127 µM.

Take `C=C[C@H](O)C#CC#C[C@@H](O)C1OC1CCCCCCC` (stereo not given in full): the inhibition in test [1] was 36%.

As for `C/C=C(/C)C(=O)OC(C)CCC1OC(=O)c2ccccc21` (stereo not given), the inhibition in test [1] came out at 21%.

`COc1cc(/C=C/C(=O)OCCc2ccc(O)cc2)ccc1O`: in test [1], the inhibition came to 71%. The IC50 in test [2] came to 47.6 µM.

Consider `C=C[C@@H](O)C#CC#C[C@@H](O)/C=C\CCCCCCC` [FALCARINDIOL], for which, in test [1], the inhibition amounted to 61%. Besides, the IC50 in test [2] was 118 µM.

As to `CCCCNS(=O)(=O)c1ccccc1`, the inhibition in test [1] came out at 0%.

In the case of `CCC/C=C1\OC(=O)C2=C1CC[C@@H](O)[C@@H]2O`, the inhibition in test [1] was 0%.

Regarding `COc1cc(/C=C/C(=O)OCC(O)C(OC)c2ccc(O)c(OC)c2)ccc1O` (stereo not given), the inhibition in test [1] is 31%.

Consider `CC/C=C\C/C=C\C/C=C\CCCCCCCC(=O)OCC(O)COC(=O)CCCCCCCC/C=C\C/C=C\C=C\CC` (stereo not given), for which, in test [1], the inhibition turned out to be 0%.

For the molecule `CCCCCCC/C=C\[C@H](O)C#CC#CC(=O)CCOC`, the inhibition in test [1] is 69%. Further, the IC50 in test [2] is over 150 µM.

With `COc1cc(C=O)ccc1O`, the inhibition in test [1] amounted to 0%.

For the molecule `CCC/C=C1\OC(=O)C2=C1CCC(O)C2OC` (stereo not given), the inhibition in test [1] worked out at 36%.

The term inhibition denotes the share of the control response that was lost under treatment. For orientation: IC50 means the point on the concentration scale where inhibition reaches its midpoint.
